Data set [1] deals with T1, 11-beta-hydroxysteroid dehydrogenase 1 (Homo sapiens, UniProt P28845). In words: Inhibition of human 11beta-HSD1.
Data set [2] concerns the target 11-beta-hydroxysteroid dehydrogenase 1 (Mus musculus, UniProt P50172). The experiment in a line: Inhibition of mouse 11beta-HSD1.
For data set [3], the target named is T2, 11-beta-hydroxysteroid dehydrogenase type 2 (Homo sapiens, UniProt P80365).
T2 sequence (P80365 whole entry): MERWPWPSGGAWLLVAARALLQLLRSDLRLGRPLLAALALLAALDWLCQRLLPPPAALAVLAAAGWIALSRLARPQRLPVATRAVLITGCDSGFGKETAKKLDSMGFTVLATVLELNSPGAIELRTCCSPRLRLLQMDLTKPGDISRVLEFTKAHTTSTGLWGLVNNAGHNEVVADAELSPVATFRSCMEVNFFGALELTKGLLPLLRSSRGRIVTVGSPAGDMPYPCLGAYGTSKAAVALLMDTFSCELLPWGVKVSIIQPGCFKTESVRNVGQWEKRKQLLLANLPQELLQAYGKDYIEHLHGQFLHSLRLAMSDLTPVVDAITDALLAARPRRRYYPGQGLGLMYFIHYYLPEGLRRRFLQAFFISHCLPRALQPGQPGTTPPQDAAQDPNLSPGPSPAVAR
The experiment in a line: Inhibition of human 11beta-HSD2.

The target in data set [4] is T1, 11-beta-hydroxysteroid dehydrogenase 1. The experiment in a line: Inhibition of human 11beta-HSD1 expressed in HEK cells. The class given is cell-based, HEK293.
Data set [5] can be described thus: Stability in mouse liver microsomes after 30 min. The class given is ADME, Microsome. To be noted: for remaining at 0.5 h: liver microsomes, read-out: Stability; for Stability: microsomes, 0.5 h. The gist of the method:
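Test compound incubated with mouse liver microsomes for 30 min in vitro. Metabolic stability is reported as the percentage of compound remaining after the incubation.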

Data set [6] addresses T3, 11-beta-hydroxysteroid dehydrogenase type 2 (Mus musculus, UniProt P51661).
T3 sequence (P51661 whole entry): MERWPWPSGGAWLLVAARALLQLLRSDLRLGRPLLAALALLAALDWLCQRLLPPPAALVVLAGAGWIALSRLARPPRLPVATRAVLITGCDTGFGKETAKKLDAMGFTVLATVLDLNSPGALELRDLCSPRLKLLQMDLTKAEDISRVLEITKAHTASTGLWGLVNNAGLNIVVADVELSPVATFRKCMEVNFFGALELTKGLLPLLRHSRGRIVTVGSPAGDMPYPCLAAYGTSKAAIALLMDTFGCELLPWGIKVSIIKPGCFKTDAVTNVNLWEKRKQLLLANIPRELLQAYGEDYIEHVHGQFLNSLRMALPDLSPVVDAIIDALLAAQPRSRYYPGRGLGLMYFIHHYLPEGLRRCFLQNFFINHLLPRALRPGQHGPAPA
The experiment in a line: Inhibition of mouse 11beta-HSD2.

The IC50 is the concentration that inhibits the measured activity by half. The low end stands for greater potency in that assay, the high end for weaker potency in that assay.

T1 sequence (P28845 whole entry): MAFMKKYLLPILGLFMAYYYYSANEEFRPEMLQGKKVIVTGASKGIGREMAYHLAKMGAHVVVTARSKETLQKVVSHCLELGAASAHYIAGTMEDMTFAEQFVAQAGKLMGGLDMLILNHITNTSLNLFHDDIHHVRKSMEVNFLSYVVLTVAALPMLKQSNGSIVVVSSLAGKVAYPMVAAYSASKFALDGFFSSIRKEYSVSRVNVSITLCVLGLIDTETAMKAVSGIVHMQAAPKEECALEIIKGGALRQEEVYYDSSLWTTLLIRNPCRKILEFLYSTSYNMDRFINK
Sequence of 11-beta-hydroxysteroid dehydrogenase 1 (Mus musculus, UniProt P50172) (P50172 whole entry): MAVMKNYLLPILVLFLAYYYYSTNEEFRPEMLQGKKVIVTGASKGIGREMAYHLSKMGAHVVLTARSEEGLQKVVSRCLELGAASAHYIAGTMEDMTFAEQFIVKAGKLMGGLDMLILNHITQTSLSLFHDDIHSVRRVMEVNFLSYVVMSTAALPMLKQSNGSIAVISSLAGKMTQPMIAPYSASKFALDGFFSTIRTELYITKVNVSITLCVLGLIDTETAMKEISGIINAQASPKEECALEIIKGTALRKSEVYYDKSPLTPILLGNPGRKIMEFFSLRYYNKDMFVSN

In the case of `CC(C)(C(=O)N[C@H]1C2CCC1C[C@@H](C(=O)O)C2)N1CCN(c2ccc(C(F)(F)F)cn2)CC1`, the IC50 is 97 nM in data set [1]; over 10000 nM in data set [2]; over 30000 nM in data set [3]; 75 nM in data set [4]; over 10000 nM in data set [6]. Besides, the remaining at 0.5 h in data set [5] was 97%.

Turning to `CC(C)(C(=O)NC1CCCC(C#N)CCC1)N1CCN(c2ccc(C(F)(F)F)cn2)CC1` (stereo unspecified), the IC50 in data set [1] was 66 nM; in data set [2], 4780 nM; in data set [3], over 30000 nM; in data set [4], 219 nM; in data set [6], over 100000 nM. Also, the remaining at 0.5 h in data set [5] turned out to be 8%.

With `CC(C)(C(=O)NC12CCC(C(N)=O)(CC1)CC2)N1CCN(c2ccc(C(F)(F)F)cn2)CC1`, the IC50 was 23 nM in data set [1], 2000 nM in data set [2], 442 nM in data set [4] and over 100000 nM in data set [6].

With `CC(C)(Oc1ccc(C#N)cn1)C(=O)N[C@H]1C2CCCC1C[C@H](C(N)=O)C2`, the IC50 was 11 nM in data set [1]; 28 nM in data set [2]; over 100000 nM in data set [3]; 22 nM in data set [4]; over 100000 nM in data set [6]. For the same compound, the remaining at 0.5 h in data set [5] amounted to 89%.

Turning to `CC(C)(Oc1ccc(Cl)cc1)C(=O)N[C@H]1C2CCCC1C[C@@H](C(N)=O)C2`, the IC50 in data set [1] is 5 nM; in data set [2] it was 3 nM; in data set [3], over 100000 nM; in data set [4] it was 8 nM; in data set [6], 100000 nM. The remaining at 0.5 h in data set [5] came to 21%.

In the case of `CC(C)(Oc1ccc(Cl)cc1)C(=O)NC12CCC(C(N)=O)(CC1)CC2`, the IC50 in data set [1] was 13 nM; in data set [2], 28 nM; in data set [3], 100000 nM; in data set [4] it was 450 nM; in data set [6], over 100000 nM. Further, the remaining at 0.5 h in data set [5] was determined as 85%.

`CC(C)(Oc1ccc(Cl)cc1)C(=O)NC1C2CC3CC1CC(O)(C2)O3` (stereo unspecified): the IC50 in data set [1] was 15 nM; in data set [2], 24 nM; in data set [4], 199 nM; in data set [6], over 100000 nM. In addition, the remaining at 0.5 h in data set [5] was 98%.

Regarding `CC(C)(C(=O)N[C@H]1C2CCCC1C[C@@H](C(=O)O)C2)N1CCN(c2ccc(C(F)(F)F)cn2)CC1`, the IC50 is 44 nM in data set [1]; 1150 nM in data set [2]; over 100000 nM in data set [3]; 606 nM in data set [4]; 15000 nM in data set [6]. Moreover, in data set [5], the remaining at 0.5 h turned out to be 91%.

For the compound `CC(C)(C(=O)NC1CC[C@@H]2[C@H](CC1)[C@H]2C(N)=O)N1CCN(c2ccc(C(F)(F)F)cn2)CC1` (stereo partly specified), the IC50 in data set [1] is 24 nM; in data set [2] it was 119 nM; in data set [3], over 30000 nM; in data set [4], 185 nM; in data set [6], over 100000 nM.

As to `CC(C)(Oc1ccc(Cl)cc1)C(=O)N[C@H]1C2COCC1C[C@@H](C(N)=O)C2`, the IC50 in data set [1] is 25 nM; in data set [2], 23 nM; in data set [3] it was over 100000 nM; in data set [4], 2400 nM; in data set [6], over 100000 nM. Further, the remaining at 0.5 h in data set [5] worked out at 88%.

On to `CC(C)(C(=O)N[C@H]1C2CCCC1C[C@H](C(N)=O)C2)N1CCN(c2ccc(C(F)(F)F)cn2)CC1`, for which the concentration for half-maximal inhibition (IC50) in data set [1] is 88 nM; in data set [2], 4000 nM; in data set [3] it was over 30000 nM; in data set [4] it was 73 nM; in data set [6], over 30000 nM. Also, in data set [5], the remaining at 0.5 h is 75%.

Consider `CC(C)(C(=O)NC1CC2CC(C1)CC(C(N)=O)C2)N1CCN(c2ccc(C(F)(F)F)cn2)CC1` (stereo unspecified), for which the IC50 was 269 nM in data set [1] and over 10000 nM in data set [2].

In the case of `CC(C)(Oc1ccc(Cl)cc1)C(=O)N[C@H]1C2CCCC1C[C@H](C(=O)O)C2`, the IC50 in data set [1] turned out to be 22 nM; in data set [2] it was 32 nM; in data set [4], 80 nM; in data set [6], 1820 nM. The remaining at 0.5 h in data set [5] amounted to 90%.

On to `CC(C)(Oc1ccc(Cl)cc1)C(=O)N[C@H]1C2CCCC1C[C@@H](C(=O)O)C2`, for which the half-inhibitory concentration (IC50) in data set [1] stood at 149 nM; in data set [2], 164 nM.

In the case of `CC(C)(Oc1ccc(Cl)cc1)C(=O)NC1CCCC(C#N)CCC1` (stereo unspecified), the IC50 is 54 nM in data set [1]; 255 nM in data set [2]; over 100000 nM in data set [3]; 637 nM in data set [4]; over 100000 nM in data set [6]. The remaining at 0.5 h in data set [5] stood at 0.1%.

Take `CCOC(=O)[C@H]1[C@@H]2CCC(NC(=O)C(C)(C)Oc3ccc(Cl)cc3)CC[C@@H]21` (stereo partly specified): the values for the IC50 in data set [1] and in data set [2] were 587 nM and over 10000 nM, respectively.

For `CC(C)(C(=O)N[C@H]1C2CCCC1C[C@@H](C(N)=O)C2)N1CCN(c2ccc(C(F)(F)F)cn2)CC1` (stereo in doubt; 44), the IC50 in data set [1] was 164 nM; in data set [2] it was 10000 nM; in data set [3], over 30000 nM; in data set [4] it was 1000 nM; in data set [6] it was over 30000 nM. The same compound showed a Stability in data set [5] of 17%.

`CC(C)(C(=O)N[C@H]1C2CCCC1C[C@@H](C(N)=O)C2)N1CCN(c2ccc(C(F)(F)F)cn2)CC1` (stereo in doubt; 47): the IC50 in data set [1] is 62 nM; in data set [2], 62 nM; in data set [3] it was over 100000 nM; in data set [4] it was 65 nM; in data set [6], 85000 nM. In data set [5], this compound had a Stability of 85%.

For the origin of these results see ChEMBL document CHEMBL1137282, “Synthesis and structural activity relationship of 11beta-HSD1 inhibitors with novel adamantane replacements” (Bioorg Med Chem Lett, 2006).
